# Where “and” joins values, the source holds several entries; their conditions need not be identical. Equal values may be shown once. Entries after “also recorded” stand apart in the source; their conditions may differ.
# What was measured:
# [1] = test system: PC12 cells expressing mutant G93A SOD1; assay type: cell-based; settings: for EC50: PC12 cells expressing mutant G93A SOD1, MG132 100 nM, Calcein-AM viability
# [2] = In vitro microsomal stability, human; assay type: in vitro ADME; settings: 37 °C; for CLint scaled at 1 h, 5 µM: human, microsomes
# [3] = In vitro microsomal stability, mouse; assay type: in vitro ADME; settings: 5 μM, 37 °C; for CL’int: 1 h, with NADPH; for CL’int NADPH-free: absence of NADPH
# Aqueous solubility = assay type: physicochemical; settings: for Maximum Solubility: 1% DMSO in PBS
# Caco-2 monolayer cells = test: Caco-2 permeability; assay type: in vitro ADME; settings: for Ratio (B→A / A→B): Caco-2 efflux ratio
# primary cortical neurons = test: Primary cortical neuron cell protection assay; assay type: cell-based, rat; settings: MG132 100 nM; active = viability restored ≥ 5 SD from MG132 controls
# ALS patients = settings: cited from earlier work
# [4] = Metabolite profiling of 1; assay type: in vitro ADME; settings: rat liver microsomes, 5 μM, in the presence of NADPH, LC/MS/MS
# Outline: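 Test compound and its [15N2]-labelled analog (5 μM) were incubated in duplicate with or without rat liver microsomes, in the presence and absence of NADPH. Aliquots were taken at 0, 10, 20, 40 and 60 min. Protein was precipitated with acetonitrile containing internal standard, and supernatants were analysed by LC/MS/MS for new peaks absent from no-microsome, no-compound and no-NADPH controls.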
# SHSY-5Y = test: Screen in other cell types: SHSY-5Y; assay type: cell-based
# HeLa = test: Screen in other cell types: HeLa; assay type: cell-based
# HEK293 = test: Screen in other cell types: HEK293; assay type: cell-based
# [5] = Mouse in vivo steady-state level and blood-brain barrier penetration; set-up: species or system mice
# Outline: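 B6SJL mice received a 300 mg/kg bolus i.p. injection of test compound. Blood and brain were collected at 0, 1, 3, 6, 12 and 24 h, flash-frozen in liquid nitrogen and stored at -80 °C. Samples were quantified by mass spectrometry with ESI ionization in MRM mode.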
# In vivo rat PK profiling = test: In vivo rat PK profiling; set-up: species or system Sprague-Dawley rats; settings: SD rats
# Outline: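 Sprague-Dawley rats received a single 1 mg/kg bolus of test compound, i.v. or orally. Plasma profiling gave AUC last, AUC/dose, T1/2, clearance, Vss, Cmax, Tmax and oral bioavailability (%F). Work was done by a contract partner.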
# CYP2C19 = CYP2C19 (Homo sapiens, UniProt P33261); test: CYP inhibition in human liver microsomes; assay type: biochemical
# Sequence of CYP2C19 (P33261 whole entry): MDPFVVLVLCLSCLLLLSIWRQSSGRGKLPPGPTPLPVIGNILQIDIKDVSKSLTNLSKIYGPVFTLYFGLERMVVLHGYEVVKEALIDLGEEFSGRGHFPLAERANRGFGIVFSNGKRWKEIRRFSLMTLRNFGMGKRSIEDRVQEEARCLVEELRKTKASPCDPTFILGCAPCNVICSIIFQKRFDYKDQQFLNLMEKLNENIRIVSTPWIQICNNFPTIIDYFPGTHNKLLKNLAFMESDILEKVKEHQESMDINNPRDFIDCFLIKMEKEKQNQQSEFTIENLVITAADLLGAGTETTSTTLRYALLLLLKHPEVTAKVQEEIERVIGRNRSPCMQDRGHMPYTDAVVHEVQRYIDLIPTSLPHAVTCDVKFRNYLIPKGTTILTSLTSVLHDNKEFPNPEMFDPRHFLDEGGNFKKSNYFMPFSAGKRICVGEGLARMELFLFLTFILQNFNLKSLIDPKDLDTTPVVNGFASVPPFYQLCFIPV
# Outline: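 Reversible CYP inhibition was measured in human liver microsomes across CYP1A2, 2C9, 2C19, 2D6 and 3A4. Each isozyme used a single probe substrate, except CYP3A4, which used both testosterone and midazolam. IC50 values were derived from this. Work was done by a contract partner.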
# [6] = test system: 68 in vitro enzyme and receptor assays; test: LeadProfilingScreen; assay type: binding; settings: 10 μM, in duplicate
# Outline: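 Test compound was screened at 10 μM in duplicate against a commercial panel of 68 enzyme and receptor assays. The panel covers common adverse CNS, cardiovascular, pulmonary and […] liabilities.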
# [7] = B6SJL, mouse, plasma, ip, 300 mg/kg
compound,measurement,setting,value
"5-(4-Chloro-2,5-dimethylphenylsulfonyl)-1H-pyrazol-3(2H)-one [Compound 8]",EC50,[1],1470 nM
5-(4-Chlorophenylsulfonyl)-1H-pyrazol-3(2H)-one [Compound 6],EC50,[1],4700 nM
"5-(3,5-Dichlorophenylsulfonyl)-1H-pyrazol-3(2H)-one [Compound 7]",EC50,[1],1410 nM
same,CL’int,"[2]; 5 μM, 1 h, with NADPH",4.5 mL/min/kg
same,CL’int NADPH-free,"[2]; 5 μM, absence of NADPH",1.3 mL/min/kg
same,CL’int,[3],15.3 mL/min/kg
same,Maximum Solubility,Aqueous solubility; 45 min,≥500 µM
same,Maximum Solubility,Aqueous solubility; 16 h,≥500 µM
same,Papp (A→B),Caco-2 monolayer cells; Caco-2,27.0 10^−6 cm/s
same,Papp (B→A),Caco-2 monolayer cells; Caco-2,4.4 10^−6 cm/s
same,Ratio (B→A / A→B),Caco-2 monolayer cells,0.2
same,activity in primary cortical neuron cell protection assay,primary cortical neurons,active
Nc1nc2ccc(OC(F)(F)F)cc2s1 [riluzole],extension of patient lives,ALS patients,2–3 months
"5-(4-Chloro-2,5-dimethylphenylsulfinyl)-1H-pyrazol-3(2H)-one [Compound 5]",EC50,[1],2880 nM
5-(4-Chlorophenylsulfinyl)-1H-pyrazol-3(2H)-one [Compound 4],maximum viability in the cytotoxicity protection assay,[1],~ 35%
same,EC50,[1],> 32000 nM
O=c1cc(CSc2ccc(Cl)cc2)[nH][nH]1 [Compound 1],microsomal metabolite identified,[4],sulfoxide
"O=c1cc(COc2ccc(Cl)cc2)[nH][nH]1 [Compound 9, 5-((4-Chlorophenoxy)methyl)-1H-pyrazol-3(2H)-one]","CLint scaled at 1 h, 5 µM","[2]; CL’int, 1 h, with NADPH",15.3 mL/min/kg
same,CL’int,[3],24.5 mL/min/kg
same,CL’int NADPH-free,[3],6.1 mL/min/kg
"O=c1cc(COc2cc(Cl)cc(Cl)c2)[nH][nH]1 [Compound 13, 5-((3,5-Dichlorophenoxy)methyl)-1H-pyrazol-3(2H)-one]","CLint scaled at 1 h, 5 µM","[2]; CL’int NADPH-free, absence of NADPH",13 mL/min/kg
same,CL’int,[3],64 mL/min/kg
same,CL’int NADPH-free,[3],21 mL/min/kg
same,solubility at 45 min,Aqueous solubility; PBS with 1% DMSO,250 µM
same,solubility at 16 h,Aqueous solubility; PBS with 1% DMSO,250 µM
same,Ratio (B→A / A→B),Caco-2 monolayer cells,0.2–0.6
same,activity in primary cortical neuron cell protection assay,primary cortical neurons,active
same,activity in SHSY-5Y cells,SHSY-5Y,active
same,activity in HeLa cells,HeLa,active
same,activity in HEK293 cells,HEK293,active
same,concentration at 0 h,[5]; [7],0 ng/mL
same,concentration at 3 h,[5]; [7],88800 ng/mL and 88.8 µM
same,concentration at 6 h,[5]; [7],90000 ng/mL and 90 µM
same,concentration at 12 h,[5]; [7],64400 ng/mL and 64.4 µM
same,concentration at 24 h,[5]; [7],1700 ng/mL and 1.7 µM
same,time of plasma peak,"[5]; mice, i.p.",3 to 6 h
same,AUC/Dose,In vivo rat PK profiling; 1 mg/kg i.v. single bolus,184 ng × h/mL/dose
same,AUC/Dose,In vivo rat PK profiling; 1 mg/kg p.o. single bolus,50 ng × h/mL/dose
same,IC50,CYP2C19,> 50000 nM
same,activity in the 68 assays of LeadProfilingScreen,[6],No significant activity; also recorded: no significant binding
O=c1cc(CSc2c(Cl)cccc2Cl)[nH][nH]1 [Compound 2],activity in primary cortical neuron cell protection assay,primary cortical neurons,active
